The full list was thinned out, with hits kept by preference.
CHOP UPR activ: apoptotic UPR (CHOP) activation; CHO-CHOP luciferase reporter, luminescence; percent of tunicamycin response over DMSO baseline; activation, % at 10 µM; hit rate 0.34% among 330,000; AID 449763;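 active means at 10 µM dose, activation of 40% or more, normalized to positive control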;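 further: 100% = tunicamycin at 10 µg/mL and 0% = DMSO alone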
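Evaluation: % reporter activation, DMSO baseline versus tunicamycin full activation; System: CHO-CHOP luciferase reporter cell line; Input: 500 cells/well; Incubation: 6 h compound treatment, 37 °C; Measured by: Steady-Glo luciferase luminescence; Dosing: one dose, 10 µM in 0.5% DMSO; Buffer or medium: F12 medium, 10% FBS; Benchmarks: positive tunicamycin 10 µg/mL, negative DMSO alone.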
CHOP inh: CHOP inhibition in unfolded protein response. inhibition, % at 10 µM. hit rate 3.8% among 220,000. CHO-K1 CHOP-promoter luciferase, tunicamycin-induced, 15-18 h;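 active means compounds that reduced the stress-induced luciferase reporter signal by more than about 70% of percent inhibition, limit read from the data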;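 further: 0% = tunicamycin plus vehicle and 100% = wells without tunicamycin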
UCH37 inh: human UCH37 deubiquitinating enzyme inhibition; Q9Y5K5; purified proteasome/UCH37, Ub-AMC cleavage fluorescence; inhibition, % (no concentration beside the values); hit rate 0.33% among 330,000; AID 588478;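 active means mean inhibition over replicate wells above about 20%, limit read from the data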;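 further: 0% = compound-free wells with enzyme and 100% = wells lacking proteasome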
Target sequence (Q9Y5K5 whole entry, looked up): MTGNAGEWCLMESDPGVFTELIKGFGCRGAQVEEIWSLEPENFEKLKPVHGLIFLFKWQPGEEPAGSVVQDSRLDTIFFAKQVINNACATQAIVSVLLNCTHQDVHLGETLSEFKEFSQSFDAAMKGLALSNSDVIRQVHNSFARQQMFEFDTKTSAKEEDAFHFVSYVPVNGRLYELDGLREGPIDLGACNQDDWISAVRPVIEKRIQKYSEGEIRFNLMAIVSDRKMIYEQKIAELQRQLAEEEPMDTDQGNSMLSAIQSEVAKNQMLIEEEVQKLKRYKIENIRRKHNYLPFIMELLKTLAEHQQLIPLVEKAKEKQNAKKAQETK
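Reagent: Ub-AMC substrate; assay system: Proteasome-associated human UCH37 deubiquitinase; controls: no-proteasome and no-compound wells; read-out: % inhibition of Ub-AMC cleavage fluorescence; timing: 30 min preincubation with enzyme, 25 min cleavage at room temperature; signal: AMC fluorescence from Ub-AMC cleavage, excitation 355 nm, emission 460 nm; buffer or medium: Tris-HCl pH 7.4 plus ovalbumin, ATP-MgCl2, DTT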
Fh CTSL1 inh: cathepsin L1 inhibition, PFM18AAP counter-screen; recombinant F. hepatica cathepsin L1, Z-Leu-Arg-MCA fluorescence; inhibition, % at 5.96 µM; hit rate 0.49% among 300,000;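 active means inhibition above the mean of all tested compounds plus 3 SD, set per screening campaign, cut at about 17% in these data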;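 further: 0% = plate median of test compound wells and 100% = 1 µM Z-Phe-Ala-diazomethylketone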
XBP1 UPR activ: adaptive UPR (XBP1) activation | CHO-XBP1 luciferase reporter, IRE1-XBP1 UPR activation, luminescence; percent of tunicamycin response, DMSO as zero | activation, % at 20 µM | hit rate 0.33% among 330,000;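 active means versus positive control, 20 µM dose yields 30% or more activation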;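 further: 100% = tunicamycin at 10 µg/mL and 0% = DMSO only wells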
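assay system = CHO-XBP1 luciferase reporter cells | amount = 1000 cells/well | buffer or medium = F12 plus 10% FBS | compound dosing = single point, 20 µM final compound, 1% DMSO | incubation = 16-18 h cell attachment at 37 °C, then 6 h compound exposure | detection = Steady-Glo luminescence read | controls = tunicamycin 10 µg/mL and vehicle-only wells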
* = called active by the depositor; ! = not active in a repeat.

How did COc1ccccc1/C=C/C=NNC(=O)CN1CCN(Cc2ccccc2)CC1 do in these assays?
UCH37 inh: 1.2

What do the screens show for `Cc1cc(N2CCC(C)CC2)nc2cccc(O)c12`?
CHOP UPR activ: 0.9; CHOP inh: 82.2*; UCH37 inh: 0.0; Fh CTSL1 inh: 1.1; XBP1 UPR activ: 0.1

What do the screens show for `COC(=O)CSc1nnc(-c2ccccc2OC)o1`?
CHOP UPR activ: -0.1; CHOP inh: 12.7; UCH37 inh: -1.8; Fh CTSL1 inh: -2.4; XBP1 UPR activ: -1.5

How did c1ccc(Cn2nnc3c(N4CCOCC4)ncnc32)cc1 do in these assays?
CHOP UPR activ: -0.1; CHOP inh: -2.0; UCH37 inh: 3.4; Fh CTSL1 inh: -0.7; XBP1 UPR activ: -3.4

How did COc1ccc(C(=O)C(OC(=O)c2ccc(C)c(NC(C)=O)c2)c2ccccc2)cc1 (stereo not drawn) do in these assays?
CHOP UPR activ: 2.5; CHOP inh: 3.4; UCH37 inh: 4.2; Fh CTSL1 inh: -19.1; XBP1 UPR activ: -1.8

Results for COC(=O)c1ccc(CNC(=O)COC(=O)C2CCC(C(C)(C)C)CC2)cc1 (stereo not drawn) ?
CHOP UPR activ: 1.7; CHOP inh: 93.2*; UCH37 inh: 0.9; Fh CTSL1 inh: -1.3; XBP1 UPR activ: -0.4

Results for CCCCSc1nnc(CCCCCNC(=O)OC(C)(C)C)o1 ?
CHOP UPR activ: -1.7; CHOP inh: 79.5*; UCH37 inh: 0.9; Fh CTSL1 inh: 0.3; XBP1 UPR activ: -3.7

What do the screens show for `CC(SC1=NCCS1)C(=O)Nc1nnc(-c2ccc(F)cc2)s1` (stereo not drawn)?
CHOP UPR activ: 3.9; CHOP inh: 63.8; UCH37 inh: 2.1; Fh CTSL1 inh: -1.3; XBP1 UPR activ: -2.6

Results for COc1cc(C(C)=NNC(=O)CN2CCN(S(=O)(=O)c3ccc(C)cc3)CC2)ccc1O ?
UCH37 inh: 2.4

How did COCc1cc(=O)[nH]c(N=C(N)Nc2ccc(C)cc2C)n1 do in these assays?
UCH37 inh: 1.0

How did COc1ccc(C(=O)C(OC(=O)CNC(=O)c2ccco2)c2ccccc2)cc1 (stereo not drawn) do in these assays?
CHOP UPR activ: -1.0; CHOP inh: -1.1; UCH37 inh: 0.7; Fh CTSL1 inh: 33.2*; XBP1 UPR activ: -0.9

How did COCCn1c(=NC(=O)c2sc3ccccc3c2Cl)sc2cc(S(N)(=O)=O)ccc21 do in these assays?
CHOP UPR activ: -0.6; CHOP inh: 75.3*; Fh CTSL1 inh: 21.8*; XBP1 UPR activ: -0.9

What do the screens show for `CCOC(=O)c1cc(C(=O)OCC)c2cc(Br)ccc2n1`?
CHOP UPR activ: -0.6; CHOP inh: 87.6*; UCH37 inh: 3.3; Fh CTSL1 inh: 1.1; XBP1 UPR activ: -2.4

How did COc1ccc(N2CCN(c3ncnc4c3cnn4-c3ccc(C)cc3C)CC2)cc1 do in these assays?
CHOP UPR activ: 4.2; CHOP inh: 74.4*; UCH37 inh: -1.3; Fh CTSL1 inh: 0.5; XBP1 UPR activ: -0.2

What do the screens show for `O=c1ccc2cc(S(=O)(=O)N3CCN(c4ccccc4)CC3)ccc2[nH]1`?
CHOP UPR activ: -3.0; UCH37 inh: 5.9; Fh CTSL1 inh: -3.5; XBP1 UPR activ: 2.1

What do the screens show for `Cc1ccc(NC(=O)C(=O)NNC(=O)c2ccccc2C)cc1Cl`?
CHOP UPR activ: -1.6; CHOP inh: 70.8*; UCH37 inh: 4.0; Fh CTSL1 inh: 0.8; XBP1 UPR activ: -0.2

What do the screens show for `Cc1ccc(-c2nc(NN=Cc3cccnc3)c3ccccc3n2)cc1`?
UCH37 inh: 2.5

Results for COc1ccc(-c2nc3ccccn3c2N=Cc2ccc(OC)c(OC)c2)cc1O ?
UCH37 inh: -242.2

Results for CC(=O)Nc1cc(C)nn1-c1nc(C)cc(C)n1 ?
CHOP UPR activ: 3.5; CHOP inh: -1.7; UCH37 inh: -2.2; Fh CTSL1 inh: 3.4; XBP1 UPR activ: -3.5

What do the screens show for `CCCCC1=CC2=C(c3ccco3)C(=O)C(C)(OC(=O)c3ccc(OC)cc3)C(=O)C2=CN1CCOC` (stereo not drawn)?
CHOP UPR activ: 2.5; CHOP inh: -198.8; UCH37 inh: 4.9; Fh CTSL1 inh: 5.0; XBP1 UPR activ: 3.4

How did CC(=NNC(=O)CCc1ccccc1)c1ccc(Br)cc1 do in these assays?
UCH37 inh: 3.8

What do the screens show for `Cc1ccc(OCC(=O)NN=Cc2cccn2C)c([N+](=O)[O-])c1`?
UCH37 inh: 2.4

Results for C=CCn1c(COc2ccc(CC)cc2)nnc1SC/C(O)=C(\C#N)c1nc2ccccc2[nH]1 ?
CHOP UPR activ: 0.8; CHOP inh: 88.1*; Fh CTSL1 inh: 4.7; XBP1 UPR activ: -0.1

What do the screens show for `O=c1[nH]c(Nc2nc3ccccc3o2)nc2c1CCCC2`?
CHOP UPR activ: 30.3; CHOP inh: 96.6*; UCH37 inh: -18.4; Fh CTSL1 inh: 6.2; XBP1 UPR activ: -0.8

How did CN(Cc1ccccc1)c1nc(-c2ccc([N+](=O)[O-])cc2)nc2ccccc12 do in these assays?
CHOP UPR activ: -1.6; CHOP inh: 30.0; UCH37 inh: 1.3; Fh CTSL1 inh: -1.7; XBP1 UPR activ: -2.4

Results for COc1ccc(C=NNc2nc3ccccc3c(=O)n2-c2ccccc2)cc1OC ?
UCH37 inh: 1.5

What do the screens show for `Cc1cc(NC(=O)CSc2nc3sc4c(c3c(=O)n2C)CCCC4)no1`?
CHOP UPR activ: -0.5; CHOP inh: 29.9; UCH37 inh: -0.1; Fh CTSL1 inh: 4.3; XBP1 UPR activ: -1.0

What do the screens show for `CCC1CCCCN1c1nc2c(C=O)c(C)nn2c2ccccc12` (stereo not drawn)?
CHOP UPR activ: 4.2; CHOP inh: 88.8*; UCH37 inh: -158.2; Fh CTSL1 inh: -4.8; XBP1 UPR activ: 5.6

What do the screens show for `CCOC(=O)c1c(NC(=O)CN2C(=O)NC3(CCCCC3)C2=O)sc(C)c1-c1ccc(C)cc1`?
CHOP UPR activ: 2.8; CHOP inh: 70.7*; UCH37 inh: 1.7; Fh CTSL1 inh: 0.6; XBP1 UPR activ: 3.1

How did Cc1ccc2nc(-c3ccc(NC(=O)CCS(=O)(=O)c4ccccc4)cc3)sc2c1 do in these assays?
CHOP UPR activ: -4.5; CHOP inh: 81.5*; UCH37 inh: -101.9; Fh CTSL1 inh: 15.5; XBP1 UPR activ: -2.6

Results for Cc1ccc(NC(=O)COC(=O)C(CC(C)C)N2C(=O)C3CC=CCC3C2=O)c(C)c1 (stereo not drawn) ?
CHOP UPR activ: -1.2; CHOP inh: 16.2; UCH37 inh: 5.7; Fh CTSL1 inh: 16.9*; XBP1 UPR activ: -1.4

What do the screens show for `Cc1ccc(S(=O)(=O)n2nc(C)c(Br)c2C)c(C)c1C`?
CHOP UPR activ: -1.1; CHOP inh: 88.6*; UCH37 inh: 1.2; Fh CTSL1 inh: -4.6; XBP1 UPR activ: -0.7

Results for CC(=NNC(=O)CN1CCN(c2ccc(F)cc2)CC1)c1ccco1 ?
UCH37 inh: 2.7

What do the screens show for `O=C(CSc1nnc(-c2ccccc2)o1)Oc1ccc(Br)cc1`?
CHOP UPR activ: -1.7; CHOP inh: 81.4*; UCH37 inh: 1.6; Fh CTSL1 inh: -4.4; XBP1 UPR activ: -2.9

What do the screens show for `Cc1c(Cl)cccc1NC(=O)NC1CCCCC1`?
CHOP UPR activ: 1.6; CHOP inh: 77.8*; UCH37 inh: 5.2; Fh CTSL1 inh: 1.7; XBP1 UPR activ: -1.5

What do the screens show for `CC1CCc2c(C(=O)Oc3cccc(-n4cnnn4)c3)csc2C1` (stereo not drawn)?
CHOP UPR activ: -0.4; CHOP inh: 88.6*; UCH37 inh: 3.3; Fh CTSL1 inh: 4.5; XBP1 UPR activ: 1.1

Screening data from PubChem BioAssay.
